Reference: ChEMBL document CHEMBL1134294, “A prodrug form of a Plasmodium falciparum glutathione reductase inhibitor conjugated with a 4-anilinoquinoline” (J Med Chem, 2001)
pEC50, pIC50: −log10 of the molar value. Calls of active or inactive are those of the source. The rule behind the calls is not given here.

Columns and labels:
[1] = test system: Plasmodium falciparum; test: Effective dose against chloroquine-resistant Plasmodium falciparum FcB1R; type: functional
How it was run: (§1)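 Asynchronous cultures in human erythrocytes (0.5% parasitemia, 1% hematocrit) received serially diluted drug, DMSO ≤0.1%. After 24 h at 37 °C, 0.5 μCi [3H]hypoxanthine was added and incubation continued another 24 h. Growth inhibition was taken versus drug-free control, ED50 read from the concentration–response curve, and reported as mean of ≥3 independent experiments.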

[2] = test system: Mus musculus; test: Percentage excess MST, when used as the chlorohydrate in mice infected with Plasmodium berghei (i.p., 40 mg/kg); type: functional; conditions: route intraperitoneal
How it was run: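 Female Swiss CD-1 mice (four weeks, 20–25 g), three per group, were infected ip with about 10^7 P. berghei ANKA parasitized erythrocytes. Dosing was 40 mg/kg in 100% DMSO, given orally at infection, then ip over the following 4 days. Parasitemia was counted daily. Activity was scored as percentage excess mean survival time over DMSO-treated infected controls.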

[3] = Susceptibility of compound to hydrolysis at 37 degrees C at pH 5.0 acetate medium; type: ADME
How it was run: (§2)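 Prodrug (100 μM final, from 1 mM stock in 10% aqueous DMSO) is incubated at 37 °C in pH 7.4 phosphate buffer (150 mM NaCl, 4 mM NaH₂PO₄, 25 mM NaHCO₃) or pH 5.0 acetate (150 mM NaCl, 10 mM NaOAc). Half-life of ester disappearance is found by HPLC as the mean of two determinations.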

[4] = Susceptibility of compound to hydrolysis at 37 degrees C at pH 7.4 phosphate buffer; type: ADME; how it was run: as §2
[5] = test system: Plasmodium berghei; test: Parasitaemia (%) on day 4 in Plasmodium berghei infected mice (Mus musculus) at 40 mg/kg intraperitoneal dose; type: functional
How it was run: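 Female Swiss CD-1 mice (four-week-old, 20–25 g, three per group) are infected ip with about 10⁷ P. berghei ANKA 65 parasitized erythrocytes from a donor. On the day of infection they receive 40 mg/kg orally in 100% DMSO, then daily ip for 4 days. Parasitemia is counted daily. Controls get DMSO only.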

[6] = Susceptibility of compound to hydrolysis at 37 degrees C for RPMI-10% human serum; type: ADME; conditions: RPMI with 10% human serum
How it was run: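 Prodrug (100 μM final, from 1 mM stock in 10% aqueous DMSO) is held in RPMI with 10% human serum at 37 °C and sampled from 0 to 77.5 h. Samples are mixed with EtOH plus internal reference, centrifuged, and the supernatant is analysed by HPLC. Half-life of ester disappearance is the mean of two determinations.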

[7] = target: Glutathione reductase (Plasmodium falciparum 3D7, UniProt O15770); test: In vitro inhibition of Plasmodium falciparum Glutathione Reductase; set-up: species or system FcB1
How it was run: (§3)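 Recombinant purified GR (about 5 mU/ml) with 100 μM NADPH in 47 mM potassium phosphate, 200 mM KCl, 1 mM EDTA, pH 6.9, at 25 °C. Enzyme, NADPH and inhibitor are premixed and the reaction is started with 100 μM GSSG. NADPH loss is read at 340 nm. IC50 is taken from increasing inhibitor concentrations in 1% final DMSO, run in duplicate.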

[8] = target: T1, Glutathione reductase, mitochondrial (Homo sapiens) (UniProt P00390); test: Competitive inhibition of human Glutathione Reductase
T1 sequence (whole entry): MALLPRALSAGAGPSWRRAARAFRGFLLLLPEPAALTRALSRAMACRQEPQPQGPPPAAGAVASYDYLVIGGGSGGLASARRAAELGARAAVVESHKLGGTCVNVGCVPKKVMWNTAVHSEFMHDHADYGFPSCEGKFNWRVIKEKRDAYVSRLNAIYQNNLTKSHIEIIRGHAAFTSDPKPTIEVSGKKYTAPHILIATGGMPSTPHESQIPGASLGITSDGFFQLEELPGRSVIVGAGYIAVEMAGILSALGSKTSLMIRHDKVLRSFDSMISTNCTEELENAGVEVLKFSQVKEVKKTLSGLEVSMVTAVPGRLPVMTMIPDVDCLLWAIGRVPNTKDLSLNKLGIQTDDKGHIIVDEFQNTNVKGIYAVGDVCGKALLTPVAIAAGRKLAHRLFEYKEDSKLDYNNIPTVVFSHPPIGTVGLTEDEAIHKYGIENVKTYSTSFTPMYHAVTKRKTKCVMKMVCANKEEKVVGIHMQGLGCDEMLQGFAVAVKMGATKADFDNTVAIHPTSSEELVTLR

[9] = target: Glutathione reductase (Plasmodium falciparum 3D7) (UniProt O15770); test: Competitive inhibition of Plasmodium falciparum Glutathione Reductase; conditions: Plasmodium falciparum FcB1
[10] = target: T2, Glutathione reductase, mitochondrial (Homo sapiens, UniProt P00390); test: In vitro inhibition of human Glutathione Reductase; how it was run: as §3
T2 sequence (P00390 whole entry): T1 sequence (whole entry)

[11] = target: Glutathione reductase (Plasmodium falciparum 3D7) (UniProt O15770); test: In vitro inhibition of Plasmodium falciparum Glutathione Reductase; Not active; conditions: Plasmodium falciparum FcB1; how it was run: as §3
[12] = target: T1, Glutathione reductase, mitochondrial (Homo sapiens); test: In vitro inhibition of human Glutathione Reductase; Not active; how it was run: as §3
[13] = test system: Plasmodium falciparum; test: In vitro efficacy for chloroquine-resistant Plasmodium falciparum W2; type: functional; conditions: read-out: ED50 (the source's name); how it was run: as §1
[14] = test system: Plasmodium falciparum; test: In vitro efficacy for chloroquine-resistant Plasmodium falciparum K1; type: functional; conditions: read-out: ED50 (the source's name); how it was run: as §1
[15] = test system: Plasmodium falciparum; test: In vitro efficacy for chloroquine-sensitive Plasmodium falciparum D6; conditions: read-out: ED50 (the source's name)
[16] = test system: Plasmodium falciparum; test: In vitro efficacy for chloroquine-sensitive Plasmodium falciparum F32; conditions: read-out: ED50 (the source's name)
[17] = test system: Plasmodium falciparum; test: In vitro efficacy for chloroquine-resistant Plasmodium falciparum FcB1; type: functional; conditions: read-out: ED50 (the source's name); how it was run: as §1
[18] = test system: Plasmodium falciparum; test: In vitro efficacy for chloroquine-sensitive Plasmodium falciparum Thai; conditions: read-out: ED50 (the source's name)
[19] = read-out: ED50 (the source's name)

Sequence of Glutathione reductase (Plasmodium falciparum 3D7) (O15770 whole entry): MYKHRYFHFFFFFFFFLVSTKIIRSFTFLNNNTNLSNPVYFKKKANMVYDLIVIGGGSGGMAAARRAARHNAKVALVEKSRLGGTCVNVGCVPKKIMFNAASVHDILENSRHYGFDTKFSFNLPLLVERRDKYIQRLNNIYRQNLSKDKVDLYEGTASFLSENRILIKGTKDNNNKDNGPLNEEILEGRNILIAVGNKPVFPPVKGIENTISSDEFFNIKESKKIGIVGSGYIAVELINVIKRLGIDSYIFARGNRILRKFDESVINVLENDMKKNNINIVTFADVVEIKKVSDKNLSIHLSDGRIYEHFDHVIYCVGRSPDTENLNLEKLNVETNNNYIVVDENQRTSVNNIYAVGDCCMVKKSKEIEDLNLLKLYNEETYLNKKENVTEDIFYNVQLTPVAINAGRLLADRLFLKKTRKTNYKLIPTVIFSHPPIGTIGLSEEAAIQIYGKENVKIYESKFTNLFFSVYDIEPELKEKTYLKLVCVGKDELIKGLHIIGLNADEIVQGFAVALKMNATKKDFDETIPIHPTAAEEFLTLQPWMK
Sequence of Glutathione reductase (O15770 whole entry): as above

CC1=C(CCCCCNC(=O)OCc2cc(NC(=O)CN3CCCCC3)cc(Nc3ccnc4cc(Cl)ccc34)c2)C(=O)c2ccccc2C1=O
pEC50 ([1]; read-out: ED50): 6.84

CC1=C(CCCCC(=O)OCc2cc(NC(=O)CN3CCCCC3)cc(Nc3ccnc4cc(Cl)ccc34)c2)C(=O)c2c(O)cccc2C1=O
Excess MST [2]: 39%
pEC50 ([1]; read-out: ED50): 7.54
half-life [3]: > 80 h
half-life [4]: > 80 h
Parasitaemia [5]: 9%
half-life [6]: > 80 h

CC1=C(CCCCC(=O)O)C(=O)c2ccccc2C1=O
pIC50 [7]: 5.40
pEC50 [1, 19]: 5.55
Ki.c [8]: 1.8
Ki.c [9]: 3100 nM
pIC50 [10]: 5.57

CC1=C(CCCCCC(=O)OCOC(=O)C(C)(C)C)C(=O)c2ccccc2C1=O
NA [11]: inactive
pEC50 [1, 19]: 4.62
half-life [3]: 1 h
half-life [4]: 2 h
NA [12]: inactive

CC1=C(CCCCC(=O)OCc2cc(NC(=O)CN3CCCCC3)cc(Nc3ccnc4cc(Cl)ccc34)c2)C(=O)c2ccccc2C1=O
pEC50 [1, 19]: 4.33

CC1=C(CCC(=O)OCc2cc(NC(=O)CN3CCCCC3)cc(Nc3ccnc4cc(Cl)ccc34)c2)C(=O)c2ccccc2C1=O
pEC50 [1, 19]: 3.84

CCN(CC)CCCC(C)Nc1ccnc2cc(Cl)ccc12 (centres undefined) [CHLOROQUINE]
pEC50 [13]: 6.76
pEC50 [14]: 6.74
pEC50 [15]: 7.27
pEC50 [16]: 7.72
pEC50 [17]: 6.90
pEC50 [18]: 7.84

CCN(CCCC(C)Nc1ccnc2cc(Cl)ccc12)CCOC(=O)CCCCCC1=C(C)C(=O)c2ccccc2C1=O (centres undefined)
pEC50 [1, 19]: 6.97
half-life [3]: > 80 h
half-life [4]: > 80 h
half-life [6]: > 80 h
